# The list is not random: actives were taken first. Their share in the collection is about 2.3%.
# ATG4B inhibitor: ATG4B (human) cysteine protease inhibition; Q9Y4P1; ATG4B cleavage of LC3-PLA2, NBD-HPC fluorescence, 1 h; inhibition, % at 8.33 µM; hit rate 0.51% among 340,000; AID 504462; in the data active = inhibition above about 40%
# Target sequence (Q9Y4P1 whole entry, looked up): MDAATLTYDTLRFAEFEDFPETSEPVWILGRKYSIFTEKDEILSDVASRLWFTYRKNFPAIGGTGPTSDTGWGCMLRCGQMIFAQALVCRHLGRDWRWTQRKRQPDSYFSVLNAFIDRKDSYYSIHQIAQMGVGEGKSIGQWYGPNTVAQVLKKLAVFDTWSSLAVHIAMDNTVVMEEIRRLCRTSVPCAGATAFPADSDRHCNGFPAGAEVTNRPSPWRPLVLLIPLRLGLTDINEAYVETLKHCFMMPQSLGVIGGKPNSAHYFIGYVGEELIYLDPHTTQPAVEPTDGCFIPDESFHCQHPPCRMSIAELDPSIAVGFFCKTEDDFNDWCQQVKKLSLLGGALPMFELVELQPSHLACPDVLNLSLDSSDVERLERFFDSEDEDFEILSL
# SKN-1 inh: inhibitors of C. elegans SKN-1 | C. elegans VP596 Pgst-4::GFP/RFP ratio, acrylamide-induced, 24 h | inhibition, % at 21.8 µM | hit rate 0.49% among 360,000;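 active = interference check ratio from 0.5 to 1.5 plus GFP to RFP signal ratio inhibition reaching or exceeding a fixed threshold, cut at about 30% in these data, passing the limit was not always enough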
# MPTP block: permeability transition pore inhibition | isolated mouse mitochondria, Ca2+ swelling absorbance, 30 min | inhibition, % at 10 µM | hit rate 1.4% among 360,000 | AID 602449;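 active = inhibition of 50% or more, scaled per plate between neutral and stimulator controls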;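 also: 0% = DMSO wells given calcium and 100% = 1 mM EGTA wells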
# MT1-MMP act inh: MT1-MMP (human) activation inhibition; HT1080 RFP-PRO-GFP cells, GFP/RFP ratio fluorescence, overnight; percent of plate control window, DMSO zero; P50281; GFP/RFP ratio change, % at 20 µM; hit rate 0.061% among 360,000; AID 651647;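 active = GFP/RFP ratio change of at least 30% with cell ATP level not reduced by more than half and red fluorescence within 50% of control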
#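 Compound: 20 µM single dose, 1% DMSO / System: HT1080 RFP-PRO-GFP cells / Controls: DMSO and RFP-L50D-GFP cell wells / Read-out basis: GFP/RFP fluorescence ratio / Schedule: overnight compound exposure at 37 °C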
# * hit, by the source's call; nt = no result shown.
SMILES,ATG4B inhibitor,SKN-1 inh,MPTP block,MT1-MMP act inh
Cc1cc(N2CCOCC2)nc2ccc(NC(=O)C3CCC(C)CC3)cc12 (stereo not drawn),0,35*,0,10
CCCC(C)C(=O)NCc1ccccc1OC (stereo not drawn),-9,41*,-1,8
COc1ccc(S(=O)(=O)NC(C)C(=O)NCc2ccccn2)cc1OC (stereo not drawn),-10,17,0,1
Clc1cc(Cl)c2nc(N3CCCC3)sc2c1,7,37*,-1,-2
CCN(CC)c1ccc(C2NC(=O)c3ccccc3N2)cc1 (stereo not drawn),2,37*,1,4
COc1ccc(OC)c2sc(N(CCN(C)C)C(=O)c3ccc4ccccc4c3)nc12,-1,7,-1,-1
CC(C)CCNC(=O)NC(=O)COc1ccccc1C#N,-17,38*,0,10
N=C(N)SCc1ccc(Cl)cc1Cl,10,0,-3,1
CC(CCC(C)C(C)(C)C)[C@@H]1CC[C@H]2C3C[C@H](OS(O)(=S)=S)[C@H]4C[C@H](OS(O)(=S)=S)[C@@H](OS(O)(=S)=S)C[C@]4(C)[C@H]3CC[C@]12C (stereo partly drawn) (tested in a mixture with another compound),84*,13,-12,13
O=C1NC(=S)SC1=Cc1cc(Br)ccc1O,21,10,3,-1
Cc1ccc(S(=O)(=O)Nc2ncnc3sc(C)c(C)c23)cc1,-8,-2,-1,-6
Nc1cccc2cc(S(=O)(=O)O)ccc12,-1,51*,-1,4
CC(C)OC(=O)c1cc(C(=O)c2cc(Br)ccc2O)coc1=N,3,-8,-1,-5
Clc1ccccc1/C=C/c1ccnc2ccccc12,-5,35*,0,-4
O=C(Nc1cccc(F)c1)N1CCCCCC1,-3,5,-1,-1
Nc1ccc(CSc2ccc(Cl)cc2)c(Cl)c1,15,45*,-1,4
S=C(NCCC(c1ccccc1)c1ccccc1)Nc1ccccc1Cl,35,-6,4,3
CN1CCN(c2ccccc2NC(=O)c2ccc(-c3ccc(Cl)c(Cl)c3)o2)CC1,-9,22,1,4
N#C/C(=C/C1=C(N2CCOCC2)C(=C/c2ccc(Cl)cc2)/CC1)C(=O)Nc1ccccc1F,-6,44*,13,8
N/C(=N\OC(=O)c1cc(Br)ccc1Cl)c1ccccn1,9,47*,-1,2
Brc1ccc(CSc2nnc(-c3ccco3)o2)cc1,6,94*,0,3
Fc1ccc2cc(-c3ccccc3)ncc2c1,0,40*,0,0
Cc1ccc(-n2nc3c(N4CCC(C(=O)NCc5ccccc5C)CC4)nnc(C)c3c2C)cc1,54*,-1,-1,1
O=C1C(O)CCN1Cc1ccccc1 (stereo not drawn),-1,9,-1,-3
O=C1OC(c2ccccc2)Sc2ccccc21 (stereo not drawn),48*,-9,-4,-2
SMILES,ATG4B inhibitor,SKN-1 inh,MPTP block,MT1-MMP act inh
Cc1sc2ncnc(SCC(=O)N3CCN(C(=O)c4ccco4)CC3)c2c1C,4,-1,0,1
CCOC(=O)C1=C(COC(=O)COc2cc(C)ccc2C)NC(=O)NC1C (stereo not drawn),-13,-6,-3,2
CC(C)c1ccc(CNC(=O)C(=O)NCC2CCCO2)cc1 (stereo not drawn),2,17,1,2
O=[N+]([O-])c1ccc(OC/C=C2\Oc3ccc([N+](=O)[O-])cc3C2N2CCOCC2)cc1 (stereo not drawn),-6,37*,6,-2
CN(C)CCOc1ncnc2c1oc1ccccc12,-5,5,-2,-5
O/N=C/c1ccc2ccccc2n1,-1,14,0,0
COc1cccc(NC(=O)CN2CCc3ccccc3C2)c1,6,35*,0,-1
CCN1C(=O)C(CC(=O)Nc2ccc(OC)cc2)N(CCc2ccc(OC)cc2)C1=S (stereo not drawn),5,-3,0,5
Cc1ccc(N(CC(=O)NC(C)(C)C)C(=O)CCC(=O)Nc2ccccn2)cc1,nt,-14,0,1
CN(CC(=O)Nc1cccc(F)c1)C(=O)CC1CC2CCC1C2 (stereo not drawn),4,36*,0,1
COc1ccc(N2CC(C(=O)Nc3nnc(SCC(=O)NCC4CCCO4)s3)CC2=O)cc1 (stereo not drawn),-8,20,-1,-4
C=CCN1C(=O)CSC1=Nc1ccc(C(=O)O)cc1,-2,8,0,-1

# Screening results as filed in PubChem.
